# Laboratory results published in ChEMBL document CHEMBL1153025, “Triterpene glycosides from the underground parts of Caulophyllum thalictroides” (J Nat Prod, 2009).
# Test system: HL-60
# Test: Cytotoxicity against human HL60 cells after 72 hrs by MTT assay
# Type: functional, cell-based
# Settings: HL-60, 72 h
# Procedure, shortened: (§1)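 HL-60 (JCRB 0085) cells in RPMI 1640 with 10% FBS, L-glutamine, penicillin G and streptomycin, seeded at 4 × 10^4 cells/mL, preincubated 24 h at 37 °C in 5% CO2. Sample added in EtOH-H2O (1:1) to final 0.1-20 µg/mL; vehicle in controls. After 72 h, MTT 4 h, centrifuged, formazan dissolved in DMSO. Mean ± SEM of three experiments in triplicate.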
row,SMILES,IC50 [µg/mL]
1,CC1(C)CC[C@]2(C(=O)O)[C@H](O)C[C@]3(C)C(=CC[C@@H]4[C@@]5(C)CC[C@H](O[C@@H]6OC[C@H](O)[C@H](O)[C@H]6O[C@@H]6O[C@H](CO)[C@@H](O)[C@H](O)[C@H]6O)C(C)(C)[C@@H]5CC[C@]43C)[C@@H]2C1,11.8
2,CC1(C)CC[C@]2(C(=O)O)[C@H](O)C[C@]3(C)C(=CC[C@@H]4[C@@]5(C)CC[C@H](O[C@@H]6OC[C@H](O)[C@H](O)[C@H]6O)C(C)(C)[C@@H]5CC[C@]43C)[C@@H]2C1,5.6
3,CC1(C)CC[C@]2(C(=O)O)CC[C@]3(C)C(=CC[C@@H]4[C@@]5(C)CC[C@H](O[C@@H]6OC[C@H](O)[C@H](O)[C@H]6O[C@@H]6O[C@H](CO)[C@@H](O)[C@H](O)[C@H]6O)[C@@](C)(CO)[C@@H]5CC[C@]43C)[C@@H]2C1,15.9
4,CC1(C)CC[C@]2(C(=O)O)CC[C@]3(C)C(=CC[C@@H]4[C@@]5(C)CC[C@H](O[C@@H]6OC[C@H](O)[C@H](O)[C@H]6O)[C@@](C)(C=O)[C@@H]5CC[C@]43C)[C@@H]2C1,4.8
5,CC1(C)CC[C@]2(C(=O)O)CC[C@]3(C)C(=CC[C@@H]4[C@@]5(C)CC[C@H](O[C@@H]6OC[C@H](O)[C@H](O)[C@H]6O)C(C)(C)[C@@H]5CC[C@]43C)[C@@H]2C1,3.4
6,CC1(C)CC[C@]2(C(=O)O)CC[C@]3(C)C(=CC[C@@H]4[C@@]5(C)CC[C@H](O[C@@H]6OC[C@H](O)[C@H](O)[C@H]6O)C(C)(CO)[C@@H]5CC[C@]43C)[C@@H]2C1 (stereo partly drawn),12.5
7,COc1cc([C@@H]2c3cc4c(cc3[C@@H](O[C@@H]3O[C@@H]5CO[C@@H](C)O[C@H]5[C@H](O)[C@H]3O)[C@H]3COC(=O)[C@H]23)OCO4)cc(OC)c1O [ETOPOSIDE],0.26
8,CC1(C)CC[C@]2(C(=O)O)CC[C@]3(C)C(=CC[C@@H]4[C@@]5(C)CC[C@H](O[C@@H]6OC[C@H](O)[C@H](O)[C@H]6O[C@@H]6O[C@H](CO)[C@@H](O)[C@H](O)[C@H]6O)C(C)(C)[C@@H]5CC[C@]43C)[C@@H]2C1,10.8

# Test system: HL-60
# Test: Cytotoxicity against human HL60 cells up to 20 ug/ml after 72 hrs by MTT assay
# Type: functional, cell-based
# Settings: not given
# Procedure, shortened: as §1
row,SMILES,Activity
1,CC1(C)CC[C@]2(C(=O)O)[C@H](O)C[C@]3(C)C(=CC[C@@H]4[C@@]5(C)CC[C@H](O[C@@H]6OC[C@H](O)[C@H](O)[C@H]6O[C@@H]6O[C@H](CO)[C@@H](O)[C@H](O)[C@H]6O)[C@@](C)(CO)[C@@H]5CC[C@]43C)[C@@H]2C1,Not toxic
2,C[C@H]1[C@@H]2[C@H]3CC[C@@H]4[C@@]5(C)CC[C@H](O[C@@H]6OC[C@H](O)[C@H](O)[C@H]6O[C@@H]6O[C@H](CO)[C@@H](O)[C@H](O)[C@H]6O)C(C)(C)[C@@H]5CC[C@@]4(C)[C@]3(C)CC[C@@]23CC[C@]1(C)OC3=O,Not toxic
3,C[C@@H]1O[C@@H](O[C@H]2[C@H](O)[C@@H](O)[C@H](OC[C@H]3O[C@@H](OC(=O)[C@]45CCC(C)(C)C[C@H]4C4=CC[C@@H]6[C@@]7(C)CC[C@H](O[C@@H]8OC[C@H](O)[C@H](O)[C@H]8O)[C@@](C)(CO)[C@@H]7CC[C@@]6(C)[C@]4(C)CC5)[C@H](O)[C@@H](O)[C@@H]3O)O[C@@H]2CO)[C@H](O)[C@H](O)[C@H]1O,Not toxic
4,C[C@@H]1O[C@@H](O[C@H]2[C@H](O)[C@@H](O)[C@H](OC[C@H]3O[C@@H](OC(=O)[C@]45CCC(C)(C)C[C@H]4C4=CC[C@@H]6[C@@]7(C)CC[C@H](O)[C@@](C)(CO)[C@@H]7CC[C@@]6(C)[C@]4(C)CC5)[C@H](O)[C@@H](O)[C@@H]3O)O[C@@H]2CO)[C@H](O)[C@H](O)[C@H]1O,Not toxic
5,C[C@@H]1O[C@@H](O[C@H]2[C@H](O)[C@@H](O)[C@H](OC[C@H]3O[C@@H](OC(=O)[C@]45CCC(C)(C)C[C@H]4C4=CC[C@@H]6[C@@]7(C)CC[C@H](O[C@@H]8OC[C@H](O)[C@H](O)[C@H]8O[C@@H]8O[C@H](CO)[C@@H](O)[C@H](O)[C@H]8O)C(C)(C)[C@@H]7CC[C@@]6(C)[C@]4(C)CC5)[C@H](O)[C@@H](O)[C@@H]3O)O[C@@H]2CO)[C@H](O)[C@H](O)[C@H]1O,Not toxic
6,CC1(C)CC[C@]2(C(=O)O[C@@H]3O[C@H](CO[C@@H]4O[C@H](CO)[C@@H](O)[C@H](O)[C@H]4O)[C@@H](O)[C@H](O)[C@H]3O)[C@H](O)C[C@]3(C)C(=CC[C@@H]4[C@@]5(C)CC[C@H](O[C@@H]6OC[C@H](O)[C@H](O)[C@H]6O)[C@@](C)(CO)[C@@H]5CC[C@]43C)[C@@H]2C1,Not toxic
7,CC1(C)CC[C@@]23CC[C@]4(C)[C@@](OC2=O)([C@@H]3C1)[C@H]1O[C@H]1[C@@H]1[C@@]2(C)CC[C@H](O[C@@H]3OC[C@H](O)[C@H](O)[C@H]3O[C@@H]3O[C@H](CO)[C@@H](O)[C@H](O)[C@H]3O)[C@@](C)(CO)[C@@H]2CC[C@]14C,Not toxic
8,C[C@@H]1O[C@@H](O[C@H]2[C@H](O)[C@@H](O)[C@H](OC[C@H]3O[C@@H](OC(=O)[C@]45CCC(C)(C)C[C@H]4C4=CC[C@@H]6[C@@]7(C)CC[C@H](O[C@@H]8OC[C@H](O)[C@H](O)[C@H]8O[C@@H]8O[C@H](CO)[C@@H](O)[C@H](O)[C@H]8O)[C@@](C)(CO)[C@@H]7CC[C@@]6(C)[C@]4(C)CC5)[C@H](O)[C@@H](O)[C@@H]3O)O[C@@H]2CO)[C@H](O)[C@H](O)[C@H]1O,Not toxic
9,CC1(C)CC[C@@]2(C(=O)O)C(=C3C=C[C@@H]4[C@@]5(C)CC[C@H](O[C@@H]6OC[C@H](O)[C@H](O)[C@H]6O)[C@@](C)(CO)[C@@H]5CC[C@@]4(C)[C@]3(C)C[C@H]2O)C1,Not toxic
10,CC1(C)CC[C@]2(C(=O)O)[C@H](O)C[C@]3(C)C(=CC[C@@H]4[C@@]5(C)CC[C@H](O[C@@H]6OC[C@H](O)[C@H](O)[C@H]6O)[C@@](C)(CO)[C@@H]5CC[C@]43C)[C@@H]2C1,Not toxic
11,CC1(C)CC[C@]2(C(=O)O[C@@H]3O[C@H](CO)[C@@H](O)[C@H](O)[C@H]3O)[C@H](O)C[C@]3(C)C(=CC[C@@H]4[C@@]5(C)CC[C@H](O[C@@H]6OC[C@H](O)[C@H](O)[C@H]6O)[C@@](C)(CO)[C@@H]5CC[C@]43C)[C@@H]2C1,Not toxic
12,CC1(C)CC[C@@]23C(=O)O[C@]4([C@@H]2C1)[C@H]1O[C@H]1[C@@H]1[C@@]2(C)CC[C@H](O[C@@H]5OC[C@H](O)[C@H](O)[C@H]5O)[C@@](C)(CO)[C@@H]2CC[C@@]1(C)[C@]4(C)C[C@H]3O,Not toxic
13,C[C@H]1[C@@H]2C3CC[C@@H]4[C@@]5(C)CC[C@H](O[C@@H]6OC[C@H](O)[C@H](O)[C@H]6O[C@@H]6O[C@H](CO)[C@@H](O)[C@H](O)[C@H]6O)C(C)(C)[C@@H]5CC[C@@]4(C)[C@]3(C)CC[C@@]2(C(=O)O)CC[C@@]1(C)O (stereo partly drawn),Not toxic
14,CC1(C)CC[C@]2(C(=O)O)[C@H](O)C[C@]3(C)C(=CC[C@@H]4[C@@]5(C)CC[C@H](O[C@@H]6OC[C@H](O)[C@H](O)[C@H]6O)[C@@](C)(C=O)[C@@H]5CC[C@]43C)[C@@H]2C1,Not toxic
15,C[C@@H]1O[C@@H](O[C@H]2[C@H](O)[C@@H](O)[C@H](OC[C@H]3O[C@@H](OC(=O)[C@]45CCC(C)(C)C[C@H]4C4=CC[C@@H]6[C@@]7(C)CC[C@H](O[C@@H]8OC[C@H](O)[C@H](O)[C@H]8O)[C@@](C)(CO)[C@@H]7CC[C@@]6(C)[C@]4(C)C[C@H]5O)[C@H](O)[C@@H](O)[C@@H]3O)O[C@@H]2CO)[C@H](O)[C@H](O)[C@H]1O,Not toxic
